From paper PMC7397737 (Chemical research in toxicology, 2019)
Values joined by “and” are separate entries in the source; they are usually repeats but may differ in a detail not shown here. Identical values can stand only once.

Experiments:
[1] = test system: CYPs in pooled mouse liver microsomes (MLMs); assay: Chemical inhibition of 1′-hydroxyelemicin formation in liver microsomes; assay type: in vitro ADME; settings: inhibitor 10 μM (CYP3A4); 50 μM elemicin; MLMs 0.5 mg/mL; 40 min
C57BL/6J mice [2] = assay: Experiment 3: high-oleic acid diet with 1′-hydroxyelemicin in mice; assay type: in vivo, mouse; settings: high-oleic acid diet + 100 mg/kg 1′-hydroxyelemicin 3 days
[3] = test system: stearoyl-CoA desaturase 1 (SCD1); assay: Hepatic Scd1 mRNA; assay type: in vivo, mouse; settings: for mRNA levels of Scd1 in liver: qPCR, vs control mice
How it was run: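 C57BL/6J mice (n = 6; n = 4 in SCD1-inhibitor study) gavaged with test compound 100 mg/kg every 24 h ×3, vehicle 0.5% CMC-Na. Where used, SCD1 inhibitor (DMSO/Tween 80/saline 1:2:97) was given i.p. twice daily, 10 mg/kg/day, starting before first dose. Liver flash-frozen. Western: RIPA/PMSF lysate, 10 μg protein, 10% SDS-PAGE, PVDF, ECL detection. mRNA by qRT-PCR.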

C57BL/6J mice [4] = assay: Experiment 4: SCD1 suppression by A939572 with 1′-hydroxyelemicin in mice; assay type: in vivo, mouse; settings: A939572 10 mg/kg/day i.p. + 100 mg/kg 1′-hydroxyelemicin
[5] = mouse, in vivo, 100 mg/kg
C57BL/6J mice [6] = assay: Experiment 6: elemicin versus 1′-hydroxyelemicin toxicity at the same dose; assay type: in vivo, mouse
human recombinant CYP2A6 = target: T1, human recombinant CYP2A6 (Homo sapiens, UniProt P11509); assay: Kinetics of elemicin 1′-hydroxylation by recombinant CYP2A6; assay type: in vitro ADME
T1 sequence (P11509 1-494): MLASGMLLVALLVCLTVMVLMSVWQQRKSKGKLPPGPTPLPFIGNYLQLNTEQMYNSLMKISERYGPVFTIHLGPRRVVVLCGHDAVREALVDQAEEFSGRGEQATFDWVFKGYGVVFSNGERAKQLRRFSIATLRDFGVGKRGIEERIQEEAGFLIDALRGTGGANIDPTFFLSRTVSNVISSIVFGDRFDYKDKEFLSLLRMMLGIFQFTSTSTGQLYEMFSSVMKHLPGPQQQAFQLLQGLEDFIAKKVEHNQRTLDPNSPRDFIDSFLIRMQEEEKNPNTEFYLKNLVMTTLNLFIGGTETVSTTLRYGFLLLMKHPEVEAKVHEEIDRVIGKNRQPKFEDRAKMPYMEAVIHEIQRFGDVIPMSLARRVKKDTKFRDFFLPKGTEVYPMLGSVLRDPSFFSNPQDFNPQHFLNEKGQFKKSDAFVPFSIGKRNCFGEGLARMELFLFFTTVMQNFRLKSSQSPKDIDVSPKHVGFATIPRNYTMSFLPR

human recombinant CYP1A1 = target: T2, human recombinant CYP1A1 (Homo sapiens, UniProt P04798); assay: Kinetics of elemicin 1′-hydroxylation by recombinant CYP1A1; assay type: in vitro ADME
T2 sequence (P04798 1-512): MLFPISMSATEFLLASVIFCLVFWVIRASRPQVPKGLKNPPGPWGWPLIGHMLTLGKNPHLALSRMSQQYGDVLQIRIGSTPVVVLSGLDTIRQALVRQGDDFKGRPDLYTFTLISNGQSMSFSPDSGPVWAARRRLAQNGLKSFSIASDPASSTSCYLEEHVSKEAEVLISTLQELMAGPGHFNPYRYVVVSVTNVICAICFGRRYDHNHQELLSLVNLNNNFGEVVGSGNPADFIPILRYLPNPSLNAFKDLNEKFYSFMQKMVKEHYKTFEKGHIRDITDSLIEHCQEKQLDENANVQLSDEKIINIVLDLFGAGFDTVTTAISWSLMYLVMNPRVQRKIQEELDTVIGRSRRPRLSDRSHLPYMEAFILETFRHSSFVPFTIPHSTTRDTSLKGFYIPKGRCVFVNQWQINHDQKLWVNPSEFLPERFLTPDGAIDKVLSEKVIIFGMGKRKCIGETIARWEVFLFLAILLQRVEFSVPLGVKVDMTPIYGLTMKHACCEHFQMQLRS

C57BL/6J mice [7] = assay: Experiment 1: toxicity of elemicin in mice, 3 weeks; assay type: in vivo, mouse
[8] = substrate: C=CCc1cc(OC)c(OC)c(OC)c1; assay: Kinetics of elemicin 1′-hydroxylation by recombinant CYP2C19; assay type: in vitro ADME, human; settings: other: 1′-hydroxyelemicin formation from elemicin, mean ± SD
[9] = substrate: C=CCc1cc(OC)c(OC)c(OC)c1; assay: Kinetics of elemicin 1′-hydroxylation by recombinant CYP2A6; assay type: in vitro ADME, human; settings: other: 1′-hydroxyelemicin formation from elemicin, mean ± SD
[10] = substrate: C=CCc1cc(OC)c(OC)c(OC)c1; assay: Kinetics of elemicin 1′-hydroxylation by recombinant CYP1A1; assay type: in vitro ADME, human; settings: other: 1′-hydroxyelemicin formation from elemicin, mean ± SD
[11] = substrate: C=CCc1cc(OC)c(OC)c(OC)c1; assay: Kinetics of elemicin 1′-hydroxylation by recombinant CYP1A2; assay type: in vitro ADME, human; settings: other: 1′-hydroxyelemicin formation from elemicin, mean ± SD
[12] = 1′-hydroxyelemicin 100 mg/kg oral, 3 days
[13] = elemicin 500 mg/kg oral, 3 weeks
[14] = 500 mg/kg oral every 24 h for 3 weeks, vs control group
[15] = 500 mg/kg oral, 3 weeks, vs control group

## CC(=O)N1CCN(c2ccc(OCC3COC(Cn4ccnc4)(c4ccc(Cl)cc4Cl)O3)cc2)CC1 (centres unmarked) [ketoconazole]
[1]
  inhibitory effect against 1′-hydroxyelemicin generation: relative higher inhibitory effects

## CCCCCCCC/C=C\CCCCCCCC(=O)O [oleic acid]
C57BL/6J mice [2]
  16:1-LPC, 18:1-LPC and 18:2-LPC levels in plasma: ameliorated the decrease
  ratios of 18:1-LPC to 18:0-LPC and 16:1-LPC to 16:0-LPC in plasma: increased to normal level
C57BL/6J mice [2]; vs control mice
  hepatic TG content: still higher than that of control mice
  liver size: still higher than that of control mice

## CNC(=O)c1cccc(NC(=O)N2CCC(Oc3ccccc3Cl)CC2)c1 [A939572]
[3]; A939572 10 mg/kg/day i.p. + 100 mg/kg 1′-hydroxyelemicin, A + E′ group
  SCD1 expression in liver (Western blot): significantly decreased
C57BL/6J mice [4]; A + E′ group
  levels of monounsaturated-LPCs in plasma: further decreased
C57BL/6J mice [4]; A + E′ vs E′ group
  TG levels in plasma: markedly elevated
  ratio of unsaturated-LPCs to saturated-LPCs: significantly reduced

## C=CC(O)c1cc(OC)c(OC)c(OC)c1 (centres unmarked) [1′-hydroxyelemicin]
[3]; [12]
  SCD1 protein in liver (Western blot): decreased
  mRNA levels of Scd1 in liver: clearly decreased
[5]
  GSH adduct in urine: observed in the urine
C57BL/6J mice [6]; mouse, in vivo
  liver index compared with the same dose of elemicin: higher

## C=CCc1cc(OC)c(OC)c(OC)c1 [elemicin, 3,4,5-trimethoxyallylbenzene]
[3]; [13]
  SCD1 protein in liver (Western blot): decreased
  mRNA levels of Scd1 in liver: clearly decreased
Human recombinant CYP2A6; 1′-hydroxyelemicin formation from elemicin, mean ± SD
  Vmax: 0.524 ± 0.110 nmol min^−1 nmol P450^−1
Human recombinant CYP2A6; Vmax/Km × 1000 μL
  in vitro catalytic efficiency: 0.520 μL min^−1 nmol P450^−1
Human recombinant CYP1A1
  Vmax: 1.80 ± 0.045 nmol ● min^−1 nmol ● CYP^−1
Human recombinant CYP1A1; Vmax/Km × 1000 μL
  in vitro catalytic efficiency: 140.062 μL min^−1 nmol P450^−1
C57BL/6J mice [6]; 100 mg/kg for 3 days, mice
  hepatomegaly: did not result in hepatomegaly
C57BL/6J mice [7]; 500 mg/kg oral every 24 h for 3 weeks, H&E
  histopathological analysis of hepatic tissue: cytoplasmic pale staining, hepatocyte swelling and the cytoplasm seemed abnormal around the central vein
C57BL/6J mice [7]; [14]
  TG levels in liver: significantly elevated
  TG levels in plasma: significantly elevated
  liver weights (hepatic index): increased
  serum ALT: no significant changes
  total plasma GSH and GSSG: reduced
C57BL/6J mice [7]; [15]
  ratios of 18:1-LPC to 18:0-LPC and 16:1-LPC to 16:0-LPC in plasma: dramatically reduced
  saturated LPC (18:0-LPC) in plasma: significantly increased
  unsaturated LPCs (18:1-, 18:2-, 16:1-, 20:4-LPC) in plasma: obviously reduced

B1: human recombinant CYP2C19 (Homo sapiens) (protein)
chain: MDPFVVLVLCLSCLLLLSIWRQSSGRGKLPPGPTPLPVIGNILQIDIKDVSKSLTNLSKIYGPVFTLYFGLERMVVLHGYEVVKEALIDLGEEFSGRGHFPLAERANRGFGIVFSNGKRWKEIRRFSLMTLRNFGMGKRSIEDRVQEEARCLVEELRKTKASPCDPTFILGCAPCNVICSIIFQKRFDYKDQQFLNLMEKLNENIRIVSTPWIQICNNFPTIIDYFPGTHNKLLKNLAFMESDILEKVKEHQESMDINNPRDFIDCFLIKMEKEKQNQQSEFTIENLVITAADLLGAGTETTSTTLRYALLLLLKHPEVTAKVQEEIERVIGRNRSPCMQDRGHMPYTDAVVHEVQRYIDLIPTSLPHAVTCDVKFRNYLIPKGTTILTSLTSVLHDNKEFPNPEMFDPRHFLDEGGNFKKSNYFMPFSAGKRICVGEGLARMELFLFLTFILQNFNLKSLIDPKDLDTTPVVNGFASVPPFYQLCFIPV
[8]
  Km: 43.430 ± 3.613 µM
  kcat: 0.00792 ± 0.0002 s⁻¹
  kcat/Km: 182 M⁻¹ s⁻¹

B2: human recombinant CYP2A6 (Homo sapiens) (protein)
chain: T1 sequence (P11509 1-494)
[9]
  Km: 1007.000 ± 293.000 µM

B3: human recombinant CYP1A1 (Homo sapiens) (protein)
chain: T2 sequence (P04798 1-512)
[10]
  Km: 12.9 ± 1.26 µM and 12.880 ± 1.265 µM
  kcat/Km: 140 μL min^−1 nmol CYP^−1

B4: human recombinant CYP1A2 (Homo sapiens) (protein)
chain: MALSQSVPFSATELLLASAIFCLVFWVLKGLRPRVPKGLKSPPEPWGWPLLGHVLTLGKNPHLALSRMSQRYGDVLQIRIGSTPVLVLSRLDTIRQALVRQGDDFKGRPDLYTSTLITDGQSLTFSTDSGPVWAARRRLAQNALNTFSIASDPASSSSCYLEEHVSKEAKALISRLQELMAGPGHFDPYNQVVVSVANVIGAMCFGQHFPESSDEMLSLVKNTHEFVETASSGNPLDFFPILRYLPNPALQRFKAFNQRFLWFLQKTVQEHYQDFDKNSVRDITGALFKHSKKGPRASGNLIPQEKIVNLVNDIFGAGFDTVTTAISWSLMYLVTKPEIQRKIQKELDTVIGRERRPRLSDRPQLPYLEAFILETFRHSSFLPFTIPHSTTRDTTLNGFYIPKKCCVFVNQWQVNHDPELWEDPSEFRPERFLTADGTAINKPLSEKMMLFGMGKRRCIGEVLAKWEIFLFLAILLQQLEFSVPPGVKVDLTPIYGLTMKHARCEHVQARLRFSIN
[11]
  Km: 15.850 ± 3.067 µM
  kcat: 0.0067 ± 0.00035 s⁻¹
  kcat/Km: 423 M⁻¹ s⁻¹
